Screening data: PubChem BioAssay, several laboratories
PfGluPho inh: PfG6PD (Plasmodium falciparum) enzyme inhibition | inhibition, % at 20 µM | hit rate 0.78% among 350,000 | PfGluPho enzyme, NADPH resazurin-diaphorase fluorescence | AID 504690;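 active means inhibition reaching at least a set limit at 20 µM in the primary screen, cut at about 59% in these data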;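 further: 0% = DMSO wells with substrate and 100% = DMSO wells lacking glucose-6-phosphate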
HKDC1 inh: blocks human hexokinase HKDC1 activity; Q2TB90; recombinant HKDC1, G6PDH/diaphorase resazurin coupled fluorescence; inhibition, % at 20 µM; hit rate 0.16% among 340,000;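 active means inhibition above about 35% when tested at 20 µM, limit read from the data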;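 further: plate controls were DMSO wells with enzyme for no effect and DMSO wells lacking enzyme for full effect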
Target sequence (Q2TB90 whole entry, looked up): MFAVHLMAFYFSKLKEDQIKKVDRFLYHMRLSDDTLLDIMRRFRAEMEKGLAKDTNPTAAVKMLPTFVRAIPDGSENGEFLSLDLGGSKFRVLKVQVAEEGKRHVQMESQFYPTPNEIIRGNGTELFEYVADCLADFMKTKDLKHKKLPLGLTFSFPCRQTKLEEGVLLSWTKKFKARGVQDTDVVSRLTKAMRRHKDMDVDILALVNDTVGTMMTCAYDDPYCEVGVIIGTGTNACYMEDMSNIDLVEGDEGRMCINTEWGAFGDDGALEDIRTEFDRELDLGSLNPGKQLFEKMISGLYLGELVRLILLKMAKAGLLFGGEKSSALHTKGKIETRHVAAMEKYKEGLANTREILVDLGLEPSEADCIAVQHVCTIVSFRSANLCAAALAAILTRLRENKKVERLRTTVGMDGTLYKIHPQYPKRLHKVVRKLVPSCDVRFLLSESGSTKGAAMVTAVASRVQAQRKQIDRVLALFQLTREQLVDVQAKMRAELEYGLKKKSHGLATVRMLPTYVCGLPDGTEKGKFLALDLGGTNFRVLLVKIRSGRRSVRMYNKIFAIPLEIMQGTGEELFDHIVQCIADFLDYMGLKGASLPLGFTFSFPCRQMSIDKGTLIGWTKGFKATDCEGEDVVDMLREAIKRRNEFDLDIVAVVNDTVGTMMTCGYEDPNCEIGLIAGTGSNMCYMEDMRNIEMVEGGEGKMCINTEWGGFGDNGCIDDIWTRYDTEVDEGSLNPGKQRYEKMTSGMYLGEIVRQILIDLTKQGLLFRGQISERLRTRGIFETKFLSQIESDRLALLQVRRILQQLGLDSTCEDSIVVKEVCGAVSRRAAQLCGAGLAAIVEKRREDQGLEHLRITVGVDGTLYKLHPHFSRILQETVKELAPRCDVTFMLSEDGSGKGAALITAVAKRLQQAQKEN
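test system = in-house recombinant HK5 (HKDC1) enzyme | amount = HKDC1 at 5 µg/mL | control set = DMSO-enzyme wells negative, buffer-substituted wells positive | compound = one dose of 20 µM, 1% DMSO | schedule = reaction time 90 min, room temperature, protected from light | technique = resorufin fluorescence at 613 nm | reagent = glucose with 1 mM ATP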
G6PDH CS: counter-screen for G6PDH assay hits: L. mesenteroides G6PDH inhibition; inhibition, % at 5 µM; hit rate 0.12% among 200,000; Purified L. mesenteroides G6PDH, diaphorase/resazurin coupled fluorescence, 45 min; AID 1020; in the data active means inhibition above about 50%
Tb hexokinase: blocks Trypanosoma brucei hexokinase 1 activity. recombinant TbHK1, G6PDH-coupled NADH A340. inhibition, % at 10 µM. hit rate 0.11% among 220,000;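 active means inhibition of 50% or more in the single-dose primary screen; inactive means inhibition below 50%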
Diaphorase inh: counter-screen for diaphorase-based assays: diaphorase inhibitors and chemical oxidizers | AID 1217 | diaphorase resazurin-to-resorufin fluorescence, NADH, 16 min; bacterial (C. kluyveri) enzyme, not human | hit rate 0.69% among 190,000 | inhibition, % at 20 µM;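 active means primary screen inhibition at 20 µM above a set limit, cut at about 50% in these data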;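 further: plate controls were DMSO with full reaction for no effect and wells lacking NADH for full effect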
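material = Clostridium kluyveri diaphorase enzyme | amount = 0.14 U/mL diaphorase, enzyme working solution | schedule = incubation 16 min, room temperature | detection = fluorescence of resorufin formed from resazurin, Ex 544/Em 590 nm | benchmarks = positive control minus NADH, DMSO neutral control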
* hit, by the source's call; . = no result shown. Compounds with a hit are over-represented: about 1.2% of the library has one in this group of screens.

SMILES	PfGluPho inh	HKDC1 inh	G6PDH CS	Tb hexokinase	Diaphorase inh
c1ccc(C2=Nn3c(nnc3-c3ccco3)SC2)cc1	-2	7	-1	-3	73*
Cc1ccc(NCc2ccccc2OCc2ccccc2F)cc1	23	3	-1	7	-8
CCOC(=O)c1c(C)c(C(=O)NCc2ccc3c(c2)OCO3)c(C)n1CC	-12	1	6	-5	0
Nc1ccccc1N=c1ssnc1Cl	59	-3	7	3	-7
CC(C)NC(=O)N(C)C[C@H]1Oc2ncc(Br)cc2C(=O)N([C@H](C)CO)C[C@@H]1C	6	.	.	.	.
CC(NC(=O)c1ccc(F)cc1F)C1CC2CCC1C2 (stereo not drawn)	-9	-6	.	.	.
O=C(COc1ccccc1/C=C\c1nc(O)c([N+](=O)[O-])c(=O)[nH]1)Nc1ccccc1	5	33	10	-3	72*
COc1ccc(N(CCCN2C(=O)c3cccc4cccc(c34)C2=O)C(=O)c2cccc(OC)c2)cc1	24	30	-24	-10	56*
O=c1cc(O)c2sc(Nc3ccc(F)cc3)nc2[nH]1	54	21	13	-17	78*
CSc1ccc(/C=N/NC(=O)c2ccccc2Cl)cc1	0	1	0	-27	58*
COC(=O)c1c(-c2ccc(C)cc2)csc1NC(=O)c1c(-c2ccccc2)noc1C	.	.	3	-4	9
O=C(CNC(=O)c1ccccc1Br)Nc1cccc(S(=O)(=O)Nc2ccccc2Cl)c1	2	-2	.	.	.
Cc1cccc(NC(=O)c2sc3nc(-c4ccc(F)cc4)cn3c2C)n1	23	-7	4	-19	7
Oc1ccc(Br)cc1C=Nc1ccc2c3c(cccc13)CC2	30	7	41	23	67*
CC(=O)N(\C=C/C=C/C=C1\Sc2ccccc2C1=O)c1ccccc1	15	9	3	-1	53*
OCCNc1c2ccccc2nc2c(F)c(F)c(F)c(F)c12	5	-6	-13	0	17
COc1cc(CNn2c(C)n[nH]c2=S)cc(Cl)c1OCc1ccc(F)cc1	46	10	5	-4	14
COc1ccc(C2/C=C\CC(NS(=O)(=O)c3ccc(C)cc3)CC(=O)N2Cc2ccccc2F)cc1 (stereo not drawn)	14	-4	.	.	.
S=C(Nc1ccc2nc(-c3ccccn3)c(-c3ccccn3)nc2c1)N1CCOCC1	26	10	53*	10	51*
O=C(c1ccc2ncsc2c1)N1CCCCC1	-1	-2	.	.	.
CCCOc1ccc(Cl)cc1/C=C1/C(=O)ON=C1C	10	5	.	.	.
O=[N+]([O-])c1ccccc1N/N=C/c1cccc(O)c1O	-9	-5	.	-9	.
CCCCCc1ccc(C(=O)CCCC)c(=S)[nH]1	6	-16	4	-5	57*
CN1OC[C@@H]2CN(S(=O)(=O)c3cccc(C(F)(F)F)c3)[C@H](c3ccc(-c4cccnc4)cc3)C[C@@H]21	11	.	.	.	.
CCCCCCCCCCCCCCCC(=O)Nc1ccn(C2OC(CO)C(O)C2O)c(=O)n1 (stereo not drawn)	17	3	.	.	.
SMILES	PfGluPho inh	HKDC1 inh	G6PDH CS	Tb hexokinase	Diaphorase inh
CC(=O)NC(c1ccc(C)cc1)c1cc([N+](=O)[O-])c2cccnc2c1O (stereo not drawn)	27	20	61*	16	60*
O=S(=O)(Nc1ccc2c(c1)OCO2)c1ccc(F)c(F)c1	16	-4	.	.	.
CC(=O)SC(C[N+](=O)[O-])c1cn(C(C)=O)c2ccccc12 (stereo not drawn)	63*	0	1	-6	4
CC1=C(C)/C(=N\OS(=O)(=O)c2ccccc2)C=CC1=O	112*	19	34	-2	100*
CC(=O)N1CCC2(CC1)C/C(=N\NC(=S)Nc1ccc(C)cc1)c1cc(O)ccc1O2	35	5	1	-12	54*
COc1ccc(/C=N\NC(=O)c2cc(O)c(O)c(O)c2)cc1CN1CCN(c2ccc(F)cc2)CC1	39	4	-20	-13	63*
Cc1ccc(NC2CCCN(C(=O)CN3C(=O)CSC3=O)C2)cc1C (stereo not drawn)	-7	-2	.	.	.
C[C@@H]1CN([C@H](C)CO)C(=O)CCCn2nncc2CO[C@H]1CN(C)Cc1cccc(C(F)(F)F)c1	1	.	.	.	.
Cc1ccnc(SCCn2c(N3CC(C)CC(C)C3)nc3c2c(=O)n(C)c(=O)n3C)n1 (stereo not drawn)	-9	14	7	-6	51*
C=C(C)Cn1c(=O)c2c(nc3n2CC(C)CN3Cc2ccccc2)n(C)c1=O (stereo not drawn)	-14	3	.	.	.
Oc1c(CN2CCc3ccccc3C2)cc(Cl)c2cccnc12	37	10	0	6	68*
CCc1nnc(N/N=C\c2ccc(OC(C)=O)c(OC)c2)n1N	33	-3	.	.	.
Oc1c(CN2CCCCC2)cc(Br)c2cccnc12	44	-7	36	1	57*
CC(=O)c1c(N)[nH]c(-c2ccccc2)nc1=S	11	4	-4	-13	50*
Cc1cc2nn(-c3cccc4ccccc34)nc2cc1N	12	25	-23	-16	78*
Cc1c(C(=O)N2CCOCC2)c(S(=O)(=O)Nc2ccc(C(C)C)cc2)c(C)n1C	-2	-1	.	.	.
O=[N+]([O-])c1ccc(Sc2cccc[n+]2[O-])c2nonc12	115*	15	.	-20	.
CNC(CC(=O)c1ccc([N+](=O)[O-])cc1)C(Cl)(Cl)Cl (stereo not drawn)	70*	12	22	10	1
Cc1ccc(S(=O)(=O)NCC(=O)N(c2ccccc2)C(C(=O)NCc2ccccc2)c2ccco2)cc1 (stereo not drawn)	-3	-1	6	9	51*
Cc1ccc(S(=O)(=O)N2CCC(C(=O)NCCCN3CCCC3=O)CC2)cc1C	5	-3	.	.	.
Oc1cccc(/C=N/NC(=S)Nc2cccnc2)c1O	19	-1	51*	6	60*
Cc1ccc(C2C(C#N)=C(N)Oc3c2sc2ccccc32)o1 (stereo not drawn)	.	.	32	-2	55*
COc1ccccc1N1C(=N)S/C(=C\c2ccc(-c3ccccc3C(=O)O)o2)C1=O	-3	6	2	-1	34
CCOP(=O)(c1ccc(N(C)C)cc1)C(O)c1cc(OC)c(OC)c(OC)c1 (stereo not drawn)	-2	0	2	0	14
O=C(Oc1c(CN2CCOCC2)cc(Cl)c2cccnc12)c1ccccc1F	13	11	43	-1	50*
SMILES	PfGluPho inh	HKDC1 inh	G6PDH CS	Tb hexokinase	Diaphorase inh
Cc1nc2cc(-c3ccsc3-n3c(C)ccc3C)[nH]n2c(=O)c1Cl	17	15	7	3	64*
CC(=O)N(C)C1=C(N2CCOCC2)C(=O)c2ccccc2C1=O	42	11	55*	-10	49
CCCCCCCCCCCCCCCC[n+]1cccc2ccccc21	12	28	12	55*	-60
CN(C)/C=C1\NC(=S)N(c2ccccc2)C1=O	47	-6	11	-37	18
COC(=O)NC(=S)Nc1ccc(Oc2ccc(Cl)cc2)c(Cl)c1	56	-6	3	-5	6
CCCCCn1c(NC(=O)c2ccco2)c(S(=O)(=O)c2ccc(C)cc2)c2nc3ccccc3nc21	17	5	14	-10	48
